# Measured values as given in paper PMC5487498 (World Journal of Gastroenterology, 2017).
# Key:
# Assay in all cases: MTS cell proliferation/viability assay
# [1] = test system: CaCo-2; assay type: cell-based, human; conditions: read-out: IC50 CaCo-2, 72 h incubation
# Procedure, shortened: (§1)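 Cells were seeded at 10 × 10^3 cells/well and exposed 24 h later to test compound at 100, 50, 10, 5, 1 and 0.1 μmol/L for 72 h. MTS was then added for 2 h and absorbance read at 490 nm, with untreated control taken as 100%. HCT116 was grown in RPMI 1640; Caco-2 and murine 3T3 fibroblasts in high-glucose DMEM with pyruvate, 10% FBS and penicillin/streptomycin, at 37 °C and 5% CO2.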
# [2] = test system: 3T3; assay type: cell-based, murine; conditions: read-out: IC50 3T3, 72 h incubation, non-cancer fibroblasts
# Procedure, shortened: as §1
# [3] = test system: HCT116; assay type: cell-based, human; conditions: read-out: IC50 HCT116, 72 h incubation
# Procedure, shortened: as §1
SMILES,IC50 [1] [µM],IC50 [3] [µM],IC50 [2] [µM]
"COC1N(OC)c2ccccc2C12CN=C(Nc1ccc(C(F)(F)F)cc1)S2 (racemic) [Compound K-452, (±)-cis-1,2-dimethoxy-2’-(4-trifluoromethylphenylamino)spiro{indoline-3,5’[4’,5’]dihydrothiazol}]",> 100,> 100,> 100
"CON1C(=O)C2(CN=C(Nc3ccc(Br)cc3)S2)c2ccccc21 (racemic) [Compound K-463, (±)-1-methoxy-2’-(4-bromophenylamino)spiro{indoline-3,5’-[4’,5’]-dihydrothiazol}-2-one]",74.18 ± 0.001,33 ± 2.67,61.1 ± 2.25
"CC(C)(C)OC(=O)N1c2ccccc2C2(CN=C(Nc3ccc(C(F)(F)F)cc3)S2)C1N1CCCCC1 (racemic) [Compound K-471, trans-(±)-1-(terc-buthoxycarbonyl)-2-(1-piperidyl)-2’-(4-trifluoromethylphenylamino)spiro{indoline-3,5’-[4’,5’]dihydrothiazol}]",> 100,> 100,> 100
"COn1cc(CNC(=O)SC)c2cc(F)ccc21 [Compound K-459, 5-fluoro-1-methoxybrassitin]",> 100,> 100,> 100

# The next lines start with results.
IC50 [1] [µM],IC50 [3] [µM],SMILES,IC50 [2] [µM]
> 100,> 100,"COC1N(OC)c2ccc(F)cc2C12CN=C(SC)S2 (racemic) [Compound K-462, (±)-cis-5-fluoro-1-methoxyspirobrassinolmethylether]",> 100
35.7 ± 6.49,33.7 ± 2.78,"CON1C(=O)C2(CN=C(Nc3ccc(C(F)(F)F)cc3)S2)c2ccccc21 (racemic) [Compound K-465, (±)-1-methoxy-2’-(4-trifluoromethylphenylamino)spiro{indoline-3,5’-[4’,5’]-dihydrothiazol}-2-one]",34.9 ± 2.01
> 100,> 100,"CON1C(=O)C2(CN=C(Nc3ccc(C)cc3)S2)c2ccccc21 (racemic) [Compound K-466, (±)-1-methoxy-2’-(4-methylphenylamino)spiro{indoline-3,5’-[4’,5’]-dihydrothiazol}-2-one]",> 100
> 100,> 100,"CC(C)(C)OC(=O)N1c2ccccc2C2(CN=C(Nc3ccc(Cl)cc3)S2)C1N1CCCCC1 (racemic) [Compound K-467, trans-(±)-1-(terc-buthoxycarbonyl)-2-(1-piperidyl)-2’-(4-chlorophenylamino)spiro{indoline-3,5’-[4’,5’]dihydrothiazol}]",> 100
> 100,> 100,"CSC(=O)NCc1c[nH]c2ccc(F)cc12 [Compound K-455, 5-fluorobrassitin]",> 100
